Only some compounds are listed: those with a hit (about 5.3% of all), similar ones and a draw of the others.
EphB4 antag = EphB4-ephrin-B2 interaction antagonists, primary screen, biochemical, TNYL-RAW peptide probe, fluorescence polarization; 97,000 compounds, 0.15% hits; Ephrin type-B receptor 4 (Homo sapiens), P54760; inhibition, % at 7 µM; AID 720, 2007; EphB4 LBD / TNYL-RAW-Alexa532 peptide;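 active means inhibition above the screen-wide mean inhibition plus 3 SD, cut at about 15% in these data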
Rev-RRE block = HIV-1 Rev-RRE binding inhibitors, primary screen, biochemical, FRET, protein-RNA interaction; P05866; Rev peptide-RRE RNA binding; inhibition, % at 8 µM; 97,000 compounds, 0.79% hits;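 active means inhibition above the screen-wide mean plus 3 SD, cut at about 35% in these data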
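Probe or stimulus: fluorescein-Rev peptide as binding partner; assay system: Cy5-tagged RRE RNA duplex with fluorescein-tagged Rev peptide; timing: 5 min compound–RNA preincubation, then 15 min with peptide, 25 °C; medium: HEPES pH 7.5 buffer with KCl, MgCl2, NaCl and EDTA; signal: fluorescein-to-Cy5 FRET, 480 nm excitation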
Plk1 PBD FP = Plk1 polo box domain binding inhibitors, primary screen, biochemical, fluorescence polarization | Serine/threonine-protein kinase PLK1 (Homo sapiens), P53350 | Plk1 PBD phosphopeptide binding | inhibition, %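 (tested at about 20 µM)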 | 97,000 compounds, 0.13% hits; in the data active means inhibition above about 34%, passing the limit was not always enough
PLK1 inh = human PLK1 kinase inhibitors, primary screen, biochemical, TR-FRET. recombinant PLK1 kinase, TR-FRET peptide phosphorylation. Serine/threonine-protein kinase PLK1 (Homo sapiens), P53350. AID 619, 2007. 97,000 compounds, 0.53% hits. inhibition, % at 10 µM;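 active means inhibition of 50% or more in the single-concentration screen; inactive means inhibition below 50%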
Cav32 inh = Cav3.2 calcium influx blockers – cell-based, Fluo-4 calcium fluorescence, FDSS, MLSMR library, primary screen. AID 449739, 2010. Cav3.2-expressing cells; hits give low values. B-score at 10 µM. Voltage-dependent T-type calcium channel subunit alpha-1H (Homo sapiens), O95180. 100,000 compounds, 4% hits;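 active means single-dose well whose peak fluorescence ratio is a statistical outlier from its plate by either plate-standardised score or position-corrected B-score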
FAK blocker = FAK kinase inhibitors, primary screen, biochemical; biochemical FAK kinase activity assay; AID 727, 2007; 97,000 compounds, 0.84% hits; Focal adhesion kinase 1 (Homo sapiens), Q05397; inhibition, %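 (tested at 7 µM)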; in the data active means inhibition above about 19%
Target sequence (Q05397 whole entry, looked up): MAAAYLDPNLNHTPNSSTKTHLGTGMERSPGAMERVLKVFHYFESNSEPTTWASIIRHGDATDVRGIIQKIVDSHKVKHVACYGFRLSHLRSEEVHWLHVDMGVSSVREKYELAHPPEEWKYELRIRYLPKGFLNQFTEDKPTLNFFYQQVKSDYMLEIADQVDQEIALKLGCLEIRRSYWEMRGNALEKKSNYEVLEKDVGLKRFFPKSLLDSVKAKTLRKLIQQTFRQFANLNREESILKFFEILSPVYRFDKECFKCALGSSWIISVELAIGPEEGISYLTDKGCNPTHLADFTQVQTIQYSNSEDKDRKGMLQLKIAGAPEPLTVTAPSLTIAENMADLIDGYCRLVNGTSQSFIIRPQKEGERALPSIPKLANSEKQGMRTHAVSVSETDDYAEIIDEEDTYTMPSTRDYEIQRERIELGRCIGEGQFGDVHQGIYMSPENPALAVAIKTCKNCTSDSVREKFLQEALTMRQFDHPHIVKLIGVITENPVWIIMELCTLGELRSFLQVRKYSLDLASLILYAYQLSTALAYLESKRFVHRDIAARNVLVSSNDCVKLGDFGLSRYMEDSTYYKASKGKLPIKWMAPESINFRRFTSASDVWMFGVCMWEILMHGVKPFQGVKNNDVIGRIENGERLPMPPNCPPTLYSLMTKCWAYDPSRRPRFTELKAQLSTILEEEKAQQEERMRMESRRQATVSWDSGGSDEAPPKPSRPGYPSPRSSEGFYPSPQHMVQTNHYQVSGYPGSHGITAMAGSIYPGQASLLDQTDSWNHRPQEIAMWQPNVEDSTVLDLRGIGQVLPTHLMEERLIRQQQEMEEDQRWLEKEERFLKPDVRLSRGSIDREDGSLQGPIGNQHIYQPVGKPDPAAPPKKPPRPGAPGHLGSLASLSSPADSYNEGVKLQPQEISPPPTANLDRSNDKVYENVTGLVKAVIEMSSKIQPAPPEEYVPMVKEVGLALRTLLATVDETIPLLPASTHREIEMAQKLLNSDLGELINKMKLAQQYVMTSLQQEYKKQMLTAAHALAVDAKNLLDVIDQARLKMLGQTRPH
Hits are given with their value; 0 = inactive; - = not tested or not shown; [ ] = another dose, or the depositor's remark.

SMILES	EphB4 antag	Rev-RRE block	Plk1 PBD FP	PLK1 inh	Cav32 inh	FAK blocker
Cc1ccc(C(=O)Nc2ccccc2-c2ccccc2)cc1S(=O)(=O)Nc1cccc(C)c1C	0	0	0	0	-6.3	0
Cc1ccc(S(=O)(=O)NCC(=O)N(CC(=O)NCc2ccco2)Cc2ccc3c(c2)OCO3)cc1	0	0	0	0	-5.1	0
CCC1=C(OC(=O)N(CC)CC)N2C(=O)OC(=NCCc3c[nH]c4ccccc34)[C@]2(C)[C@H]2C1=CC[C@H]1C(=O)N(CC(=O)OC)C(=O)[C@H]12	-	-	-	-	0	-
COc1ccc(-n2cnnc2SCC(=O)c2cc(C)n(Cc3cccs3)c2C)cc1	0	0	0	0	-5.42	0
CCC(=O)NC(Nc1ncc(C)s1)(C(=O)OC)C(F)(F)F (centres undefined)	0	0	0	0	0	0
COn1c2c(c3c4nonc4ccc31)CCCC2	0	0	0	0	0	0
CCn1c(C(=O)N2CCC(C(=O)NCCCSC3CCCCC3)CC2)cc2sccc21	0	0	0	0	-7	0
O=C(NCC1(c2ccccc2)CCCC1)c1cccc(Br)c1	0	0	0	0	-7.5	0
COc1cc(C2C(C#N)=C(N)OC3=C2C(=O)CC(C)(C)C3)c([N+](=O)[O-])cc1OC (centres undefined)	0	49	0	0	-	0
O=C(c1ccco1)N1CCN(C(c2ccccc2)c2nnnn2C2CCCC2)CC1 (centres undefined)	0	0	0	0	0	0
Cc1ccc2nc(N3CCN(S(=O)(=O)c4ccc5c(c4)OCCO5)CC3)c(C#N)cc2c1	0	0	0	0	0	0
CCCCOc1ccc(Cl)cc1Nc1nc(NCCO)nc(N2CCCC2)n1	-	-	-	-	0	-
CC(C)CCn1c(Oc2ccccc2Cl)nc2c1c(=O)n(C)c(=O)n2C	0	0	0	0	-4.9	0
CCOC(=O)C1CCCN(c2c(NCCN3CCCCC3C)c(=O)c2=O)C1 (centres undefined)	0	0	0	0	0	0
O=c1[nH]c(Nc2ccccc2Cl)cc2ccccc12	-	-	-	-	0	-
Cc1c(O)cc2c(c1O)C(=O)CC(c1ccccc1)O2 (centres undefined)	-	-	-	-	0	-
O=C1N=C(N2CCOCC2)S/C1=C/c1ccc(-c2ccccc2Cl)o1	0	0	0	0	0	0
O=C(Cc1ccccc1)NCc1ccc2c(c1)OCO2	0	0	0	0	0	0
COc1ccc(N2CCN(C(c3cccc(OC)c3OC)c3nnnn3C3CCCC3)CC2)cc1 (centres undefined)	0	0	0	0	-5.4	0
O=C(c1cc(C2CC2)nc2ccc(Br)cc12)N1N=C(C(F)F)CC1(O)C(F)F (centres undefined)	0	0	0	0	-7.5	0
CC1=C(C)C(=O)C(CCCCC#CCCCC#CCO)=C(C)C1=O	-	-	-	-	-4.1	-
Cc1ccc(S(=O)(=O)N2CCCN(c3nc4cc(C)ccc4cc3C#N)CC2)cc1	0	37	0	0	0	0
O=C(COc1cccc(-n2cnnn2)c1)Nc1ccccc1	0	0	0	0	0	0
COc1cccc(CN(C(=O)Cc2c[nH]c3ccccc23)C(C(=O)NC2CCCCC2)c2cccs2)c1 (centres undefined)	0	0	0	0	-6.6	0
N#Cc1c(Sc2ncc(C(F)(F)F)cc2Cl)nsc1C/C=N\OCc1c(F)cccc1Cl	0	61	0	0	0	0
O=C(CSc1ncc(-c2ccc(F)cc2)n1Cc1ccco1)Nc1ccc2c(c1)OCO2	0	0	0	0	-4.8	0
Cn1c(CNc2nc3ccccc3n2CCN2CCCCC2)nc2ccccc21	0	0	0	0	0	0
CCN(CC)CCNC(=O)c1cn(CC)c2ccc(S(=O)(=O)N(C)C)cc2c1=O	0	0	0	0	0	0
O=C(NCCN1CCOCC1)N1c2ccccc2Sc2ccccc21	0	0	0	0	0	0
